Folding enthalpy and Tm data for 36 sequences are collected here from the array DNA melting data of Ke et al. (doi:10.1101/2024.01.08.574731).

Series [1] in a line: folding enthalpy; higher = less favourable; fluorescence melt of hairpins on a sequencing array, two-state fit. Conditions: sodium 0.088 M. In short, it runs like this:
(§1)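 On a sequenced MiSeq flow cell, library hairpins with annealed Cy3 and quencher oligos were imaged for Cy3 fluorescence in 2.5 °C steps up to 60 °C, in 50 mM Na-HEPES pH 8.0, 25 mM NaCl. Normalisation used pre-quench Cy3 and control constructs. Bootstrapped two-state fits gave melting temperature and folding enthalpy, combined by inverse variance across four replicates and with fitted temperatures raised by 9.35 °C to match UV melts.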

The nature of series [2]: melting temperature; fluorescence melt of hairpins on a sequencing array, two-state fit, raised by 9.35 °C to match UV melts. The settings on record: sodium 0.088 M. An outline of the steps:
as §1

Regarding GGCGACGAAAGTCTAGCC ((((((....)))..))), the folding enthalpy in series [1] was -28.6 kcal/mol. In series [2], the Tm was 54.5 °C.
Consider GGCGACGGAAACATCGCC (((((.(....).))))), for which the folding enthalpy in series [1] is -42.6 kcal/mol. For the same sequence, the Tm in series [2] amounted to 55.4 °C.
The corresponding values for GGCGACGGAAACGTCACC ((.((((....)))).)) are -33.5 kcal/mol and 54.7 °C.
In the same order, the values of GGCGACTCGAAAGAGGCC (((..(((....)))))) are -16.9 kcal/mol and 49.7 °C.
On to GGCGAGCGAAAGCTAGCC (((.(((....))).))), for which the folding enthalpy in series [1] was -42.2 kcal/mol. Further, the Tm in series [2] was determined as 68.7 °C.
In the same order, the values of GGCGAGCGAAAGCTGCC (((.(((....)))))) are -27.6 kcal/mol and 66.9 °C.
Turning to GGCGAGGGAAACCTCACC ((.((((....)))).)), the folding enthalpy in series [1] was -31.7 kcal/mol. Further, the Tm in series [2] came to 48.5 °C.
In the same order, the values of GGCGAGGGAAACCTCGTC (.(((((....))))).) are -36.4 kcal/mol and 60.8 °C.
In the case of GGCGATGGAAACATTGCC (((.(((....))).))), in series [1], the folding enthalpy was -47.2 kcal/mol. Also, in series [2], the Tm worked out at 55.2 °C.
Take GGCGCCGAAAGGCTTGCC ((((((....)))..))): the folding enthalpy in series [1] is -19.9 kcal/mol. Moreover, in series [2], the Tm was found to be 53.4 °C.
Consider GGCGCCGGAAACAGCGCC (((((.(....).))))), for which, in series [1], the folding enthalpy is -34.8 kcal/mol. The Tm in series [2] is 65.2 °C.
In the same order, the values of GGCGCTCCGAAAGGAGCC (((..(((....)))))) are -7.43 kcal/mol and 47.8 °C.
In the same order, the values of GGCGCTCGAAAGAGGGCC (((.(((....))).))) are -39.6 kcal/mol and 68.4 °C.
Regarding GGCGCTGGAAACAACGCC ((((.((....)).)))), the folding enthalpy in series [1] was -41 kcal/mol. Further, the Tm in series [2] came to 55.2 °C.
For the sequence GGCGCTGGAAACAGCACC ((.((((....)))).)), the folding enthalpy in series [1] was -29.7 kcal/mol. In addition, the Tm in series [2] turned out to be 54.8 °C.
Consider GGCGGCGAAAGCCCGGCC ((((((....)))..))), for which the folding enthalpy in series [1] was -17.7 kcal/mol. The Tm in series [2] amounted to 61.5 °C.
For the sequence GGCGGCGAAAGCCGCGCC ((((((....)))..))), the folding enthalpy in series [1] is -6.34 kcal/mol. The Tm in series [2] was 68 °C.
On to GGCGGCGAAAGCCGGGCC ((((((....)))..))), for which the folding enthalpy in series [1] was -10.1 kcal/mol. Besides, the Tm in series [2] worked out at 58.1 °C.
The corresponding values for GGCGGTACGAAAGTAGCC (((..(((....)))))) are -18.8 kcal/mol and 50.7 °C.
In the same order, the values of GGCGGTCCGAAAGGAGCC (((..(((....)))))) are -17.7 kcal/mol and 46.6 °C.
In the same order, the values of GGCGTAGGAAACCACGCC (((((.(....).))))) are -53.2 kcal/mol and 56.2 °C.
For GGCGTAGGAAACTATGCC (((.(((....))).))), the folding enthalpy in series [1] is -41.8 kcal/mol. The Tm in series [2] was 53.5 °C.
In the same order, the values of GGCGTCGAAAGACACGCC ((((((....)))..))) are -32 kcal/mol and 55 °C.
In the same order, the values of GGCGTCGAAAGACGAGCC ((((((....)))..))) are -16.7 kcal/mol and 54 °C.
The corresponding values for GGCGTCGAAAGACTCGCC ((((((....)))..))) are -20.6 kcal/mol and 50.1 °C.
GGCGTCGAAAGACTTGCC ((((((....)))..))): in series [1], the folding enthalpy is -24.6 kcal/mol. Moreover, in series [2], the Tm came to 48.9 °C.
In the same order, the values of GGCGTCGGAAACGGTGCC (((..((....))..))) are -30.6 kcal/mol and 51.6 °C.
On to GGCGTGCGAAAGCAGCC (((.(((....)))))), for which the folding enthalpy in series [1] is -26.9 kcal/mol. In addition, the Tm in series [2] was found to be 67.8 °C.
In the same order, the values of GGCGTGGGAAACCACGTC (.(((((....))))).) are -21.1 kcal/mol and 62.3 °C.
In the same order, the values of GGCGTGGGAAACTACGCC (((((.(....).))))) are -48 kcal/mol and 61.2 °C.
Consider GGCGTGGGAAACTGCGCC ((((..(....)..)))), for which the folding enthalpy in series [1] is -52.5 kcal/mol. Further, the Tm in series [2] was determined as 55.7 °C.
Take GGCGTTGGAAACAATGCC (((.(((....))).))): in series [1], the folding enthalpy was -53.7 kcal/mol. Besides, the Tm in series [2] amounted to 56.5 °C.
Consider GGCTAAGCGAAAGCTGCC (((..(((....)))))), for which, in series [1], the folding enthalpy is -23.7 kcal/mol. For the same sequence, the Tm in series [2] was 54.6 °C.
Take GGCTAAGGAAACTTGGCC (((.(((....))).))): in series [1], the folding enthalpy is -29.6 kcal/mol. For the same sequence, the Tm in series [2] is 50.4 °C.
In the same order, the values of GGCTAATCGAAAGATGCC (((..(((....)))))) are -27.2 kcal/mol and 45.2 °C.
Turning to GGCTACCCGAAAGGGGCC (((..(((....)))))), the folding enthalpy in series [1] is -18.9 kcal/mol. Further, the Tm in series [2] came to 50.6 °C.
